Legend:
Set-up in all cases: scale not given: the % may be the effect or the level left
Platelet [1] = assay: Inhibition of platelet activating factor-induced platelet aggregation in rabbit platelets at 100 ug/mL treated […] before […] challenge relative to control; format: functional, Oryctolagus cuniculus
Procedure, shortened: (§1)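 Rabbit platelets were preincubated at 37 °C for 3 min with compound at 100 μg/mL, or with 0.5% DMSO as the control, before the inducer was added. Inducers were thrombin 0.1 U/mL, arachidonic acid 100 μM, collagen 10 μg/mL, or PAF. The read-out was % aggregation, with 3–6 replicates.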

Platelet [2] = assay: Inhibition of collagen-induced platelet aggregation in rabbit platelets at 100 ug/mL treated […] before […] challenge relative to control; format: functional, Oryctolagus cuniculus; procedure, shortened: as §1
Platelet [3] = assay: Inhibition of arachidonic acid-induced platelet aggregation in rabbit platelets at 100 ug/mL treated […] before […] challenge relative to control; format: functional, Oryctolagus cuniculus; procedure, shortened: as §1
Platelet [4] = assay: Inhibition of thrombin-induced platelet aggregation in rabbit platelets at 100 ug/mL treated […] before thrombin challenge relative to control; format: functional, Oryctolagus cuniculus; procedure, shortened: as §1
Platelet [5] = assay: Inhibition of platelet activating factor-induced platelet aggregation in rabbit platelets at 50 ug/mL treated […] before […] challenge relative to control; format: functional, Oryctolagus cuniculus
Procedure, shortened: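 PAF-induced aggregation of rabbit platelets was run after 3 min preincubation at 37 °C with compound at graded levels or 0.5% DMSO control. PAF is given as 2 ng/mL in the footnote and 2 nM in the column header. Output is % aggregation with n per point.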

Platelet [6] = assay: Inhibition of platelet activating factor-induced platelet aggregation in rabbit platelets at 5 ug/mL treated 3 mins before platelet activating factor challenge relative to control
Platelet [7] = assay: Inhibition of platelet activating factor-induced platelet aggregation in rabbit platelets at 10 ug/mL treated 3 mins before platelet activating factor challenge relative to control
Platelet [8] = assay: Inhibition of platelet activating factor-induced platelet aggregation in rabbit platelets at 20 ug/mL treated 3 mins before platelet activating factor challenge relative to control
Platelet [9] = assay: Inhibition of arachidonic acid-induced platelet aggregation in rabbit platelets at 20 ug/mL treated 30 mins before […] challenge relative to control; format: functional, Oryctolagus cuniculus
Platelet [10] = assay: Inhibition of arachidonic acid-induced platelet aggregation in rabbit platelets at 50 ug/mL treated 30 mins before […] challenge relative to control; format: functional, Oryctolagus cuniculus
Platelet [11] = assay: Inhibition of arachidonic acid-induced platelet aggregation in rabbit platelets at 10 ug/mL treated 3 mins before arachidonic acid challenge relative to control
Platelet [12] = assay: Inhibition of thrombin-induced platelet aggregation in rabbit platelets at 50 ug/mL treated 30 mins before thrombin challenge relative to control; format: functional, Oryctolagus cuniculus
Platelet [13] = assay: Inhibition of collagen-induced platelet aggregation in rabbit platelets at 50 ug/mL treated 30 mins before […] challenge relative to control; format: functional, Oryctolagus cuniculus
Platelet [14] = assay: Inhibition of arachidonic acid-induced platelet aggregation in rabbit platelets at 50 ug/mL treated 3 min before arachidonic acid challenge relative to control
Platelet [15] = assay: Inhibition of arachidonic acid-induced platelet aggregation in rabbit platelets at 5 ug/mL treated 3 mins before arachidonic acid challenge relative to control

COc1cc2c(O)c3c4c(cc(OC)c(OC)c4c2cc1OC)CCN3C
Activity (Platelet [1]): 0%
Activity (Platelet [2]): 12.7%
Activity (Platelet [3]): 21.8%
Activity (Platelet [4]): 78.8%
Activity (Platelet [5]): 0%
Activity (Platelet [6]): 77.9%
Activity (Platelet [7]): 64.9%
Activity (Platelet [8]): 25.2%

COc1cc2c3c(cc4ccccc4c3c1O)N(C)CC2 [DEHYDROLIRINIDINE]
Activity (Platelet [1]): 51.7%
Activity (Platelet [2]): 0%
Activity (Platelet [3]): 0%
Activity (Platelet [4]): 86.3%
Activity (Platelet [9]): 77.6%
Activity (Platelet [10]): 23.8%
Activity (Platelet [11]): 82.8%

COc1cc2ccnc3c2c(c1OC)-c1ccccc1C3=O [LYSICAMINE]
Activity (Platelet [12]): 88.9%
Activity (Platelet [5]): 83.7%
Activity (Platelet [13]): 55.2%
Activity (Platelet [10]): 16.3%

COc1cc2c(cc1OC)-c1c(OC)c(OC)cc3ccnc(c13)C2=O [OXOGLAUCINE]
Activity (Platelet [12]): 87%
Activity (Platelet [5]): 84.4%
Activity (Platelet [13]): 74.4%
Activity (Platelet [14]): 55.8%

COc1cc2c(cc1OC)-c1c(OC)c(OC)c(OC)c3ccnc(c13)C2=O [OXOPURPUREINE]
Activity (Platelet [1]): 87.2%
Activity (Platelet [2]): 53.5%
Activity (Platelet [3]): 43.7%

COc1cc2c(cc1OC)-c1c(OC)c(O)cc3c1[C@H](C2)N(C)CC3 [PREDICENTRINE]
Activity (Platelet [1]): 74%
Activity (Platelet [2]): 0%
Activity (Platelet [3]): 0%
Activity (Platelet [4]): 88.9%
Activity (Platelet [9]): 83.2%
Activity (Platelet [10]): 62%

COc1cc2c(cc1OC)-c1c(OC)c(OC)c(O)c3c1[C@@H](C2)N(C)CC3 [THALBAICALIDINE]
Activity (Platelet [1]): 73.6%
Activity (Platelet [2]): 0%
Activity (Platelet [3]): 4.2%
Activity (Platelet [4]): 86.3%
Activity (Platelet [9]): 82.2%
Activity (Platelet [10]): 72.2%

CNCCc1c(OC)c(OC)c(OC)c2c1ccc1cc(OC)c(OC)cc12 [THALICPUREINE]
Activity (Platelet [1]): 0%
Activity (Platelet [2]): 0%
Activity (Platelet [3]): 0%
Activity (Platelet [4]): 33.6%
Activity (Platelet [9]): 41.9%
Activity (Platelet [5]): 3.9%
Activity (Platelet [10]): 0%
Activity (Platelet [15]): 83.7%
Activity (Platelet [11]): 74.2%
Activity (Platelet [6]): 82.4%
Activity (Platelet [7]): 78.8%
Activity (Platelet [8]): 55.5%

Reference: ChEMBL document CHEMBL1151319, “Antiplatelet aggregation constituents from Annona purpurea” (1998)
